Experimental data: ChEMBL document CHEMBL1122970, “Synthesis and antitumor and antiviral activities of a series of 1-beta-D-ribofuranosyl-5-halocytosine (5-halocytidine) cyclic 3',5'-monophosphates” (1985)
Where “and” joins values, the source holds several entries; their conditions need not be identical. Equal entries are not always repeated. Calls of active or inactive are those of the source. The rule behind the calls is not given here.

Tests used:
[1] = system: Human alphaherpesvirus 1; experiment: Antiviral activity against Herpes simplex virus -1 strain KOS was evaluated in african green monkey kidney; format: functional
[2] = system: Human alphaherpesvirus 2; experiment: In vitro antiviral activity against Herpes simplex virus -2 strain MS was evaluated in african green monkey kidney; format: functional
[3] = system: Human alphaherpesvirus 1; experiment: In vitro antiviral activity against Herpes simplex virus -1 strain KOS was evaluated in african green monkey kidney; format: functional
[4] = system: Human alphaherpesvirus 2; experiment: Antiviral activity against Herpes simplex virus -2 strain MS was evaluated in african green monkey kidney; format: functional
[5] = system: L1210; experiment: In vitro antitumor activity against L1210 cell line in mice.; format: functional, Mus musculus
How it was run: (§1)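 Cells at 1 × 10⁶ cells/mL were incubated with filter-sterilized compound in growth medium, in duplicate, at log concentrations from 1 × 10⁻⁹ to 1 × 10⁻⁴ M. After 48 h at 37 °C, Coulter counts were taken and growth was expressed as a percentage of untreated controls. ID₅₀ is the concentration giving 50% growth inhibition.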

[6] = system: P388; experiment: In vitro antitumor activity against P388 cell line in mice.; format: functional, Mus musculus; how it was run: as §1
[7] = system: Human respirovirus 3; experiment: In vitro antiviral activity against Para influenza virus type 3 strain C243 was evaluated in african green monkey kidney; format: functional
[8] = system: Vaccinia virus; experiment: Antiviral activity against Vaccinia virus strain Elstree was evaluated in african green monkey kidney; format: functional, Orthopoxvirus vaccinia
[9] = system: Vaccinia virus; experiment: In vitro antiviral activity against Vaccinia virus strain Elstree was evaluated in african green monkey kidney; format: functional, Orthopoxvirus vaccinia
[10] = system: Human respirovirus 3; experiment: Antiviral activity against Para influenza virus type 3 strain C243 was evaluated in african green monkey kidney; format: functional
[11] = system: Coxsackievirus B1; experiment: Antiviral activity against Coxsackie B1 strain HA 201468 was evaluated in african green monkey kidney; format: functional
How it was run: (§2)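 Confluent Vero monolayers (4 × 10⁴ cells/well, EMEM with 10% heat-inactivated newborn bovine serum, 24 h at 37 °C, 5% CO₂) were infected per well with Cox B1 200, Reo 3 470 or VSV 2 TCID₅₀ units. After 30 min adsorption, compound was added at seven 0.5-log steps, final 5 × 10⁻⁶ to 5 × 10⁻³ M, in duplicate wells. CPE was scored microscopically 0–4 at 72 h to give VR, and ED₅₀ was checked on crystal-violet-stained plates.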

[12] = system: Coxsackievirus B1; experiment: In vitro antiviral activity against Coxsackie B1 strain HA 201468 was evaluated in african green monkey kidney; format: functional; how it was run: as §2
[13] = system: L1210; experiment: In vitro antitumor activity against L1210 cell line in mice; B indicates inactive at 10e-1 mmol/L; format: functional, cell-based; details: Mus musculus; how it was run: as §1
[14] = system: P388; experiment: In vitro antitumor activity against P388 cell line in mice; B indicates inactive at 10e-1 mmol/L; format: functional, cell-based; details: Mus musculus; how it was run: as §1
[15] = system: Mammalian orthoreovirus 3; experiment: Antiviral activity against Reovirus type 3 strain Abney was evaluated in african green monkey kidney; format: functional; how it was run: as §2
[16] = system: Mammalian orthoreovirus 3; experiment: In vitro antiviral activity against Reovirus type 3 strain Abney was evaluated in african green monkey kidney; format: functional; how it was run: as §2
[17] = system: Vesicular stomatitis virus; experiment: Antiviral activity against Vesicular stomatitis virus strain indiana was evaluated in african green monkey kidney; format: functional; how it was run: as §2
[18] = system: Vesicular stomatitis virus; experiment: In vitro antiviral activity against Vesicular stomatitis virus strain indiana was evaluated in african green monkey kidney; format: functional; how it was run: as §2
[19] = system: Vero; experiment: In vitro cytotoxicity against Vero cells.; format: functional, Chlorocebus sabaeus
[20] = system: Human alphaherpesvirus 1; experiment: Antiviral activity against Herpes simplex virus -1 strain MS was evaluated in african green monkey kidney; format: functional

| Compound | ED50 [1] [µM] | Virus rating [2] | Virus rating [3] | ED50 [4] [µM] | ID50 [5] [µM] | ID50 [6] [µM] | Virus rating [7] | ED50 [8] [µM] | Virus rating [9] | ED50 [10] [µM] | ED50 [11] [µM] | Virus rating [12] | ID50 [13] | ID50 [14] | ED50 [15] [µM] | Virus rating [16] | ED50 [17] [µM] | Virus rating [18] | Cytotoxicity [19] | ED50 [20] [µM] |
| --- | --- | --- | --- | --- | --- | --- | --- | --- | --- | --- | --- | --- | --- | --- | --- | --- | --- | --- | --- | --- |
| Cl.Nc1nc(=O)n([C@@H]2O[C@H](CO)[C@@H](O)[C@H]2O)cc1F | 20 | 2.1 | 1 | < 0.5 | 2.6 | 3 | 0.8 | 5e-05 | 1.3 | 130 |  |  |  |  |  |  |  |  |  |  |
| N.Nc1nc(=O)n([C@@H]2O[C@@H]3CO[PH](O)(O)O[C@H]3[C@H]2O)cc1Cl | > 5000 | 0.1 | 0 | > 5000 |  |  | 0 | > 5000 | 0 | > 5000 | > 5000 | 0 | inactive | inactive | > 5000 | 0 | > 5000 | 0 | 5 mM |  |
| Nc1ccn([C@@H]2O[C@H](CO)[C@@H](O)[C@@H]2O)c(=O)n1 [CYTARABINE] | 0.34 | 2.7 | 2.7 | 1.1 | 2.5 | 1.2 | 0 | 0.34 | 2.8 | > 500 |  |  |  |  |  |  |  |  | 0.0005 mM |  |
| Nc1nc(=O)[nH]cc1F [FLUCYTOSINE] | > 5000 | 0.5 | 0 | > 5000 |  |  | 0.4 | > 5000 | 0 | > 5000 |  |  | inactive | inactive |  |  |  |  | 5 mM |  |
| N.Nc1nc(=O)n([C@@H]2O[C@@H]3CO[PH](O)(O)O[C@H]3[C@H]2O)cc1Br | > 5000 | 0.2 | 0.1 | 5000 |  |  | 0 | 5000 | 0.1 | > 5000 | > 5000 | 0 | inactive | inactive | > 5000 | 0 | > 5000 | 0 | 2 mM l-1 and 5 mM l-1 |  |
| N.Nc1nc(=O)n([C@@H]2O[C@@H]3CO[PH](O)(O)O[C@H]3[C@H]2O)cc1F | 220 | 0.9 | 0.6 | 92 | 0.31 | 0.31 | 0.1 | 290 | 0.6 | > 5000 | > 5000 | 0 |  |  | > 5000 | 0 | 5000 | 0.2 | 0.2 mM l-1 and 0.5 mM l-1 |  |
| N.Nc1nc(=O)n([C@@H]2O[C@@H]3CO[PH](O)(O)O[C@H]3[C@H]2O)cc1I | > 5000 | 0 | 0 | > 5000 |  |  | 0 | > 5000 | 0 | > 5000 | > 5000 | 0 | inactive | inactive | > 5000 | 0 | > 5000 | 0.2 | 2 mM l-1 and 5 mM l-1 |  |
| Nc1nc(=O)n([C@@H]2O[C@H](COP(=O)(O)O)[C@@H](O)[C@H]2O)cc1F |  | 2 | 1.2 | < 0.5 | 3.4 | 3.1 | 1 | 9e-05 | 1.4 | 20 |  |  |  |  |  |  |  |  |  | 20 |
